# Published values of several laboratories.
# Each line is one published result; the experiments were not run side by side.
# Target: Cyclin-dependent kinase 8 (CDK8, Homo sapiens, UniProt P49336)
Structure (SMILES),observed,mode,method,concentration,measurement,result
Cc1ccc(NC(=O)c2ccnc(C(F)(F)F)c2)cc1-c1cc(OCCO)nc(N2CCOCC2)c1,binding,,competition with immobilised ligand,1 µM,remaining binding,100%
C1=C/COCc2cc(ccc2OCCN2CCCC2)Nc2nccc(n2)-c2cccc(c2)COC/1,cell-free assay,,,0.1 µM,remaining signal,75%
CO[C@@H]1[C@H](N(C)C(=O)c2ccccc2)C[C@H]2O[C@]1(C)n1c3ccccc3c3c4c(c5c6ccccc6n2c5c31)C(=O)NC4,enzyme activity,inhibitor,,1 µM,inhibition,5%
CCCCC(=O)Nc1ccc(-c2ccc3ncn(CCC)c(=O)c3c2)cn1,binding,,competition with immobilised ligand,0.5 µM,remaining binding,83%
Cc1cc(S(=O)(=O)N[C@H]2CC[C@H](CN3CCN(c4ccc(C5CCC(=O)NC5=O)cc4F)CC3)CC2)ccc1Nc1ncc(C(F)(F)F)c(N2CCC[C@](C)(O)C2)n1 (some centres unmarked),binding,,competition with immobilised ligand,1 µM,remaining binding,76%
CC#CC(=O)N1CCC[C@H]1c1nc(-c2ccc(C(=O)Nc3ccccn3)cc2)c2c(N)nccn12,enzyme activity,inhibitor,,1 µM,inhibition,5%
C[C@]1(O)CCCN(c2nc(Nc3ccc(S(=O)(=O)N[C@H]4CC[C@H](CN5CCN(c6ccc(C7CCC(=O)NC7=O)cc6F)CC5)CC4)cc3Cl)ncc2C(F)(F)F)C1 (some centres unmarked),binding,,competition with immobilised ligand,1 µM,remaining binding,80%
C[C@H]1CC[C@H](n2c3cnccc3c3cnc(Nc4ccc5c(n4)CCN(C(=O)CO)C5)nc32)CC1,binding,,competition with immobilised ligand,1 µM,remaining binding,100%
